According to ChEMBL document CHEMBL4382241, “Synthesis and evaluation of third generation vitamin D3 analogues as inhibitors of Hedgehog signaling” (Eur J Med Chem, 2019):
Converted amounts (≈) assume the structure as drawn. The source made the active and inactive calls. The calls are words filed in the database; no cut-off is given here.

Columns and labels:
Medulloblastoma cell = experiment: Antiproliferative activity against medulloblastoma cells derived from conditional patched knockout mouse after 48 hrs by [3H]-thymidine incorporation assay; format: functional
In short: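 Primary tumour cells from Math1-Cre;Ptc fl/fl medulloblastoma were isolated and cultured in vitro, then incubated with analogue for 48 h in a proliferation assay. GI50 is mean ± SEM of at least two separate experiments performed in triplicate.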

[1] = Kinetic solubility of the compound in pH 7.4 phosphate buffered saline; format: physicochemical; conditions: read-out: Kinetic_solubility
In short: (§1)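 Kinetic solubility was run in PBS at pH 4.0 and at pH 7.4 under a standard contract protocol. Compound concentration was measured by LC-MS/MS.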

Mus musculus [2] = organism: Mus musculus; experiment: Inhibition of Hedgehog signaling pathway in mouse C3H10T1/2 cells assessed as residual oxysterol-induced Gli1 mRNA expression at 5 uM after 24 hrs by q-PCR analysis relative to oxysterol alone
[3] = Clearance in human liver microsomes assessed per mg protein at 1 uM by LC-MS/MS analysis
[4] = Inhibition of Hedgehog signaling pathway in mouse ASZ001 cells assessed as reduction in […] Gli1 mRNA expression after 48 hrs by q-PCR analysis; format: cell-based; conditions: ASZ001, 48 h
[5] = Kinetic solubility of the compound in pH 4 phosphate buffered saline; format: physicochemical; conditions: read-out: Kinetic_solubility; in short: as §1
[6] = target: T1, Vitamin D3 receptor (Mus musculus) (UniProt P48281); experiment: Activation of VDR in mouse C3H10T1/2 cells assessed as change in Cyp24A1 mRNA expression at 5 uM after 24 hrs by q-PCR analysis relative to control; format: cell-based
T1 sequence (whole entry): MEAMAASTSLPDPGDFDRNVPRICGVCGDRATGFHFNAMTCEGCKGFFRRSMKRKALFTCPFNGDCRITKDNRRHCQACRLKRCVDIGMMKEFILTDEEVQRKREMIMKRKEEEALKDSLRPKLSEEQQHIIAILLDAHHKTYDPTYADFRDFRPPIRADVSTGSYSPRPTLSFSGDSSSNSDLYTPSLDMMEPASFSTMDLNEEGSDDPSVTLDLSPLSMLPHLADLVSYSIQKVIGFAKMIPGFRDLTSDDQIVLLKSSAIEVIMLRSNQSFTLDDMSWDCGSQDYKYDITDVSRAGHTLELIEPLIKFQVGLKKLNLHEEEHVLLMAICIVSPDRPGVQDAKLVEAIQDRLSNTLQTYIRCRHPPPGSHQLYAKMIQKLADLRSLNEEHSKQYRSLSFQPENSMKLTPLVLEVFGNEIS

[7] = target: T1, Vitamin D3 receptor (Mus musculus); experiment: Activation of VDR in mouse ASZ001 cells assessed as change in Cyp24A1 mRNA expression at 2.5 uM after 48 hrs by q-PCR analysis relative to control; format: cell-based
[8] = Inhibition of Hedgehog signaling pathway in mouse C3H10T1/2 cells assessed as reduction in oxysterol-induced Gli1 mRNA expression after 24 hrs by q-PCR analysis; format: cell-based; conditions: C3H 10T1/2, 24 h
[9] = Half life in human liver microsomes at 1 uM by LC-MS/MS analysis
Mus musculus [10] = organism: Mus musculus; experiment: Inhibition of Hedgehog signaling pathway in Sufu-deficient mouse C3H10T1/2 cells assessed as reduction in oxysterol-induced Gli1 mRNA expression at 5 uM after 24 hrs by q-PCR analysis
Mus musculus [11] = organism: Mus musculus; experiment: Inhibition of Hedgehog signaling pathway in Sufu-deficient mouse C3H10T1/2 cells assessed as reduction in oxysterol-induced Gli1 mRNA expression at 1 uM after 24 hrs by q-PCR analysis
[12] = Half life in rat liver homogenates; format: ADME, tissue-based
Mus musculus [13] = organism: Mus musculus; experiment: Inhibition of Hedgehog signaling pathway in VDR-deficient mouse C3H10T1/2 cells assessed as change in CYP24A1 mRNA expression at 1 uM after 24 hrs by q-PCR analysis; parameters: scale not given: the % may be the effect or the level left
Mus musculus [14] = organism: Mus musculus; experiment: Inhibition of Hedgehog signaling pathway in VDR-deficient mouse C3H10T1/2 cells assessed as reduction in oxysterol-induced Gli1 mRNA expression at 1 uM after 24 hrs by q-PCR analysis
[15] = target: T1, Vitamin D3 receptor (Mus musculus); experiment: Activation of VDR in mouse ASZ001 cells assessed as change in Cyp24A1 mRNA expression at 1 uM after 48 hrs by q-PCR analysis relative to control; format: cell-based
Mus musculus [16] = organism: Mus musculus; experiment: Inhibition of Hedgehog signaling pathway in mouse C3H10T1/2 cells assessed as reduction in oxysterol-induced Gli1 mRNA expression at 1 uM after 24 hrs by q-PCR analysis relative to oxysterol alone; format: cell-based; parameters: scale not given: the % may be the effect or the level left
In short: (§2)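 Gli1 transcription was induced in C3H10T1/2 cells by co-treating with 20(S)-OHC and 22(S)-OHC (5 µM each) plus analogue for 24 h. Gli1 mRNA was quantified by qPCR and expressed as % of the oxysterol-only control (set to 100%). Data are mean ± SEM of at least two separate experiments run in triplicate.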

Mus musculus [17] = organism: Mus musculus; experiment: Inhibition of Hedgehog signaling pathway in Sufu-deficient mouse C3H10T1/2 cells assessed as change in CYP24A1 mRNA expression at 1 uM after 24 hrs by q-PCR analysis; parameters: scale not given: the % may be the effect or the level left
[18] = Inhibition of Hedgehog signaling pathway in VDR-deficient mouse C3H10T1/2 cells assessed as reduction in oxysterol-induced Gli1 mRNA expression after 24 hrs by q-PCR analysis; conditions: C3H 10T1/2, 24 h
Vitamin D3 receptor = target: T2, Vitamin D3 receptor (Mus musculus, UniProt P48281); experiment: Activation of VDR in mouse ASZ001 cells assessed as change in Cyp24A1 mRNA expression after 48 hrs by q-PCR analysis; format: cell-based
T2 sequence (P48281 whole entry): T1 sequence (whole entry)
In short: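 In ASZ001 cells, full dose-response Cyp24A1 mRNA measurement by qPCR was done relative to DMSO control (1.0). EC50 values are mean ± SEM of at least two separate experiments performed in triplicate.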

[19] = target: T1, Vitamin D3 receptor (Mus musculus); experiment: Activation of VDR in mouse ASZ001 cells assessed as change in Cyp24A1 mRNA expression at 5 uM after 48 hrs by q-PCR analysis relative to control; format: cell-based
[20] = target: T1, Vitamin D3 receptor (Mus musculus); experiment: Activation of VDR in mouse C3H10T1/2 cells assessed as change in Cyp24A1 mRNA expression at 2.5 uM after 24 hrs by q-PCR analysis relative to control; format: cell-based
Mus musculus [21] = organism: Mus musculus; experiment: Inhibition of Hedgehog signaling pathway in mouse C3H10T1/2 cells assessed as reduction in oxysterol-induced Gli1 mRNA expression at 2.5 uM after 24 hrs by q-PCR analysis relative to oxysterol alone; format: cell-based; in short: as §2
Mus musculus [22] = organism: Mus musculus; experiment: Inhibition of Hedgehog signaling pathway in Sufu-deficient mouse C3H10T1/2 cells assessed as change in CYP24A1 mRNA expression at 5 uM after 24 hrs by q-PCR analysis; parameters: scale not given: the % may be the effect or the level left
[23] = Inhibition of Hedgehog signaling pathway in Sufu-deficient mouse C3H10T1/2 cells assessed as reduction in oxysterol-induced Gli1 mRNA expression after 24 hrs by q-PCR analysis; conditions: C3H 10T1/2, 24 h
Mus musculus [24] = organism: Mus musculus; experiment: Inhibition of Hedgehog signaling pathway in VDR-deficient mouse C3H10T1/2 cells assessed as reduction in oxysterol-induced Gli1 mRNA expression at 5 uM after 24 hrs by q-PCR analysis
Mus musculus [25] = organism: Mus musculus; experiment: Inhibition of Hedgehog signaling pathway in VDR-deficient mouse C3H10T1/2 cells assessed as change in CYP24A1 mRNA expression at 5 uM after 24 hrs by q-PCR analysis; parameters: scale not given: the % may be the effect or the level left

Row | Compound | GI50 (Medulloblastoma cell) | solubility kinetic [1] | % Gli1 activity (Mus musculus [2]) | CLH [3] | IC50 [4] | solubility kinetic [5] | Activity [6] | IC50 [8] | half-life at 1 µM ([9]; liver microsomes) | IC50 [18] | EC50 (Vitamin D3 receptor) | other results
1 | CC(C)CCC[C@@H](C)[C@H]1CC[C@H]2[C@H](CNc3ccc(O)cc3)CCC[C@]12C | 2100 nM | 2.7 ng/mL (≈ 7.27 nM) | 1.9% | < 3 | 600 nM | 0.13 ng/mL (≈ 0.35 nM) | 8.9% | 600 nM | – | – | – | Activity [7]: 5.8%; half-life at 1 µM ([9]; microsomes): > 3.85 h
2 | CS(=O)(=O)c1ccc(C(=O)Nc2ccc(Cl)c(-c3ccccn3)c2)c(Cl)c1 [VISMODEGIB] | – | – | 0.9% | – | 40 nM | – | – | 82 nM | – | – | – | Hedgehog inhibition activity call (active/not active) (Mus musculus [10]): Active; inhibition (Mus musculus [11]): inactive
3 | CC(C)CCC[C@@H](C)[C@H]1CC[C@H]2[C@@H](OC(=O)c3cccc(O)c3)CCC[C@]12C | > 10000 nM | 670 ng/mL (≈ 1730 nM) | – | < 3 | – | 160 ng/mL (≈ 414 nM) | – | – | > 3.85 h | – | – | –
4 | CC(C)CCC[C@@H](C)[C@H]1CC[C@H]2[C@H](Nc3ccc(O)cc3)CCC[C@]12C | 2100 nM | 0.26 ng/mL (≈ 0.727 nM) | – | < 3 | – | 0.75 ng/mL (≈ 2.1 nM) | – | – | > 3.85 h | – | – | –
5 | C=C1/C(=C\C=C2/CCC[C@]3(C)[C@@H]([C@H](C)CCCC(C)(C)O)CC[C@@H]23)C[C@@H](O)C[C@@H]1O [CALCITRIOL] | 1400 nM | – | – | – | – | – | > 30000% | – | – | – | – | half-life [12]: > 2 h; Activity (Mus musculus [13]): 530%; inhibition (Mus musculus [14]): inactive; Activity [15]: > 30000%; Activity (Mus musculus [16]): 30%; inhibition (Mus musculus [11]): inactive; Activity (Mus musculus [17]): 590%
6 | CCC(CC)(c1ccc(OCC(O)CO)c(C)c1)c1ccc(OCC(O)C(C)(C)C)c(C)c1 (configuration not stated) [LG-190178] | – | – | – | – | 0.23 nM | – | – | 0.25 nM | – | 1900 nM | 7.7 nM | Activity (Mus musculus [13]): 250%; Activity [15]: 13000%
7 | C[C@H](CCCC(C)(C)O)[C@H]1CC[C@H]2[C@@H](OC(=O)c3cccc(O)c3)CCC[C@]12C | > 10000 nM | 31 ng/mL (≈ 77 nM) | 2.9% | 15 | 400 nM | 48 ng/mL (≈ 119 nM) | 27000% | 1600 nM | 0.783 h | – | 400 nM | Activity [19]: > 30000%
8 | CC(C)CCC[C@@H](C)[C@H]1CC[C@H]2[C@H](CNc3cccc(O)c3)CCC[C@]12C | – | – | 13% | – | 1200 nM | – | 13% | 3800 nM | – | – | – | Activity [7]: 7.8%
9 | C=C1CC[C@H](O)C/C1=C/C=C1\CCC[C@]2(C)[C@@H]([C@H](C)CCCC(C)(C)O)CC[C@@H]12 [CALCIFEDIOL ANHYDROUS] | – | – | – | – | 500 nM | – | – | 400 nM | – | – | 600 nM | Activity [20]: > 30000%; % Gli1 activity (Mus musculus [21]): 9.2%; Activity [15]: 11000%
10 | C[C@H](CCCC(C)(C)O)[C@H]1CC[C@H]2[C@@H](Nc3ccc(O)cc3)CCC[C@]12C | 2200 nM | 4.2 ng/mL (≈ 11.2 nM) | 11% | – | 200 nM | 2400 ng/mL (≈ 6420 nM) | 15000% | 890 to 900 nM | – | 4900 nM | 600 nM | Hedgehog inhibition activity call (active/not active) (Mus musculus [10]): inactive; Activity (Mus musculus [22]): 51%; IC50 [23]: 2900 nM; inhibition (Mus musculus [24]): inactive; Activity [19]: > 30000%; Activity (Mus musculus [25]): 140%
11 | CC(C)CCC[C@@H](C)[C@H]1CC[C@H]2[C@@H](Nc3ccc(O)cc3)CCC[C@]12C | – | 2.6 ng/mL (≈ 7.27 nM) | – | 12 | – | 0.62 ng/mL (≈ 1.73 nM) | 45% | 400 nM | 0.95 h | 3900 nM | – | Hedgehog inhibition activity call (active/not active) (Mus musculus [10]): inactive; Activity (Mus musculus [22]): 1.2%; IC50 [23]: 3100 nM; inhibition (Mus musculus [24]): inactive; Activity (Mus musculus [25]): 8.1%
12 | C=C1CC[C@H](O)C/C1=C/C=C1\CCC[C@]2(C)[C@@H]([C@H](C)CCCC(C)C)CC[C@@H]12 [CHOLECALCIFEROL] | 5800 nM | – | – | – | – | – | – | – | – | 4500 nM | 900 nM | inhibition (Mus musculus [10]): inactive; Activity (Mus musculus [22]): 2.9%; IC50 [23]: > 10000 nM; inhibition (Mus musculus [24]): inactive; Activity (Mus musculus [25]): 5.5%
